TPT1 inhibitor: C. albicans TPT1 enzyme inhibition; recombinant caTPT1, FP RNA substrate dephosphorylation; inhibition, % at 5 µM; hit rate 0.81% among 300,000; AID 1962;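 active = inhibition above the mean of all tested compounds plus 3 SD, set per screening campaign, cut at about 24% in these data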
NR1D1 modulator: modulates human Rev-erb alpha binding to DNA. P20393. Rev-erbα–FITC-DNA binding, fluorescence polarization, 90 min. activity, % at 10 µM. hit rate 0.79% among 370,000. AID 1259318;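 active = activity above about 14%, limit read from the data; passing the limit was not always enough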
CSN inh: CSN deneddylation inhibition; Q92905; inhibition, % at 12.5 µM; hit rate 0.38% among 360,000; AID 651999; Purified CSN, SCF-Nedd8-OG deneddylation, fluorescence polarization;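 active = pattern-corrected inhibition above about 35%, with an unprinted fluorescence ratio check between 0.5 and 1.5, limit read from the data, passing the limit was not always enough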
Target sequence (Q92905 whole entry, looked up, one chain of several): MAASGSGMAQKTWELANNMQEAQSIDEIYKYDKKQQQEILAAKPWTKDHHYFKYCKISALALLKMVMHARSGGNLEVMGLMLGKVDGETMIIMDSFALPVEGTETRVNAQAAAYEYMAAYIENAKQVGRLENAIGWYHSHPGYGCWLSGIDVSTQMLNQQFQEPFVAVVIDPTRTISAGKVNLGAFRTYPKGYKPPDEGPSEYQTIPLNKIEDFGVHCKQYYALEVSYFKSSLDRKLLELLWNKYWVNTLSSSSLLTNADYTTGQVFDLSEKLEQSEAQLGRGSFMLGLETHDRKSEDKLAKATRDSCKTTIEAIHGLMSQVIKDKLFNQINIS
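assay system = purified human Csn5 enzyme expressed in HEK293T cells | amount = 0.24 nM enzyme | buffer or medium = Tris/NaCl/DTT buffer, pH 7.5 | reagent = 10 nM SCFSkp2-Nedd8OG | compound = one concentration, 12.5 µM, 0.25% DMSO | times = 90 min reaction at room temperature | signal = FP | read-out basis = % inhibition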
HNF4A DNA FP: change in binding of human HNF4 alpha to DNA; P41235; HNF4a-FITC DNA binding, fluorescence polarization, 1 h; activity change, % at 10 µM; hit rate 0.3% among 360,000; AID 1224865; in the data active = activity change above about 30%, passing the limit was not always enough
caTPT1 confirm: TPT1 (C. albicans) inhibition, confirmation | shares compounds with TPT1 inhibitor | recombinant caTPT1, fluorescence polarization, RNase T1 coupled | inhibition, % at 5 µM | hit rate 74% among 2,400 | AID 2149;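 active = inhibition above the primary screen limit, the mean inhibition of all tested compounds plus 3 SD, cut at about 25% in these data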
RNase T1 inh: counter-screen for TPT1 inhibitors: inhibitors of Aspergillus oryzae RNase T1. AID 2153. RNase T1 cleavage, fluorescence polarization, 1536-well. shares compounds with TPT1 inhibitor. inhibition, % at 5 µM. hit rate 83% among 2,400;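 active = inhibition above the solvent-only control well mean plus 3 SD, limit set per screening run, cut at about 23% in these data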;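 note: inhibitors block cleavage so intact labeled substrate keeps polarization high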
Target sequence (P00651 whole entry, looked up): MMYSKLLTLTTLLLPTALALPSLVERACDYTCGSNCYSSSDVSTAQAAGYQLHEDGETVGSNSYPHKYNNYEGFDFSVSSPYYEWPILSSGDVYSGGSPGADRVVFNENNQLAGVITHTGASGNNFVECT
Hits are given with their value; 0 = inactive; - = not tested or not shown. The list is not random: actives were taken first. Their share in the collection is about 1.7%.

SMILES	TPT1 inhibitor	NR1D1 modulator	CSN inh	HNF4A DNA FP	caTPT1 confirm	RNase T1 inh
CCC/C(=N/Nc1ccc(Cl)cc1)c1cnnc(-c2ccccc2)n1	0	-	-	-	-	-
O=C(O)Cc1cccc(-c2ccccc2)c1	-	0	-	-	-	-
COc1ccc(-n2c(O)c(/C=N/NS(=O)(=O)c3ccc(C)cc3)c3ccccc3c2=O)cc1OC	109	0	0	86	70	86
COc1ccc(C(=O)N/N=C/c2sc3ccccc3c2O)cc1	139	-	0	0	145	135
CCc1c(C)nc2cc(-c3ccc(Cl)cc3)[nH]n2c1=O	0	0	0	0	-	-
COCCCNC(=O)/C(C#N)=C1\N=C(NC(=O)c2cccs2)c2ccccc21	31.4	0	0	0	0	0
O=C(Nc1cc(S(=O)(=O)N2CCOCC2)ccc1N1CCCC1)c1ccccc1C(F)(F)F	-	0	-	-	-	-
CCn1cc(C(=O)NCCc2ccc(C)cc2)c(=O)c2cc(S(=O)(=O)N(C)C)ccc21	0	0	-	-	-	-
Cc1nn(-c2ccccc2)c(Cl)c1/C=C1\SC(=S)N(CCCCCC(=O)O)C1=O	0	0	0	0	-	-
Nc1[nH]c(C(=O)c2ccccc2)c(-c2ccc(F)cc2)c1C(=O)c1c[nH]c2ccccc12	-	0	-	-	-	-
CC1=C(C#N)C(=O)N(C2CCS(=O)(=O)C2)C(=O)/C1=C\c1ccco1 (centres undefined)	74	-	-	-	85	0
COC(=O)Cn1c(CN2CCN(c3ccc(F)cc3)CC2)nc2c1c(=O)n(C)c(=O)n2C	89.8	-	0	0	0	0
O=C(N1CCc2ccccc2C1)n1cc(C(O)(c2ccccc2)c2ccccc2)nn1	-	0	-	-	-	-
Nc1ccc(C(=O)N/N=C/c2sc(N3CCOCC3)nc2-c2ccccc2)cc1	0	0	0	0	-	-
N=c1n(CC(=O)c2ccc([N+](=O)[O-])cc2)c2ccccc2n1Cc1ccccc1Cl	0	0	0	0	-	-
C=CCN1C(=O)C2(NNc3ccccc3O2)c2ccccc21 (centres undefined)	84.6	0	0	70.9	103.3	107.3
O=C(N/N=C/c1sc2ccccc2c1O)c1ccccc1	135	-	0	0	135	128
CN1CCc2c(sc(/N=C/c3c[nH]c4ccccc34)c2C#N)C1	44	0	0	0	43	53
COc1cc(OC)cc(C(C(=O)NCc2ccccc2)N(Cc2ccco2)C(=O)c2ccno2)c1 (centres undefined)	42	-	0	0	0	25
COc1ccc(/C=C2\N=C3CCCCCN3C2=O)cc1OC	0	0	0	0	-	-
O=C1Nc2ccccc2Nc2ccc([N+](=O)[O-])cc21	0	0	0	0	-	-
CN=C1S/C(=C\c2ccc(N3CCCC3)c(F)c2)C(=O)N1C	30	0	0	0	52	66
COc1ccc(CNC(=O)O[C@H]2CC[C@@]34CCCN3C(=O)CCC[C@H]4[C@H]2C)cc1	-	0	-	-	-	-
O=C1CCc2cc(S(=O)(=O)N3CCN(c4ccccc4Cl)CC3)ccc2N1	-	0	-	-	-	-
O=C(O)Cc1sc(N/N=C\c2ccncc2)nc1-c1ccccc1	52	0	0	0	43	51
SMILES	TPT1 inhibitor	NR1D1 modulator	CSN inh	HNF4A DNA FP	caTPT1 confirm	RNase T1 inh
CN1CC=C2C(C#N)=C(N)C(C#N)(C#N)[C@H](c3cccc(Cl)c3)C2C1 (some centres undefined)	0	0	0	0	-	-
O=C(/C=C/c1ccc2ccccc2n1)c1cc(Cl)ccc1O	44.2	0	0	0	46.4	58.7
C=CCN1C(=O)/C(=C/C=C2/N(CC)c3ccc(S(=O)(=O)N(C)C)cc3N2CC)SC1=S	161	0	0	0	144	138
C=CCn1c(NS(=O)(=O)c2ccccc2)c(S(=O)(=O)c2ccc(C)cc2)c2nc3ccccc3nc21	0	0	0	0	-	-
COc1ccc(C2=C/C(=C\c3cccc(OC(C)=O)c3)C(=O)O2)cc1	35.5	0	0	0	54.9	67.6
Nc1ccc2c(c1)CCC2=O	24	0	0	0	0	28
CCCCN(CCCC)CC(O)c1cc(Cl)cc2c1-c1ccc(Cl)cc1/C2=C/c1ccc(Cl)cc1 (centres undefined)	-	0	-	-	-	-
C[C@H](NC(=O)c1nc[nH]c1C(=O)N[C@@H](C)c1ccccc1)C(=O)OC(C)(C)C	0	0	0	0	-	-
O=[N+]([O-])c1ccc(N2CCOCC2)cc1N1CCCCC1	0	0	0	0	-	-
CN1C(=O)/C(=C/c2coc3ccc(O)cc3c2=O)SC1=S	0	0	0	0	-	-
CN(C)c1ccc(NC(=O)Nc2nc(C(N)C3CCCCC3)cs2)cc1 (centres undefined)	-	0	0	0	-	-
CCOc1ccc(C2CC(c3c(O)c4ccccc4oc3=O)=NN2c2ccccc2)cc1OC (centres undefined)	68.7	0	0	0	80.2	82.4
O=c1cc(O)c(Cl)c[nH]1	-	0	-	-	-	-
O=C(NCc1ccco1)O[C@@H]1CC[C@@]23CCCN2C(=O)CCC[C@H]3C1	-	0	-	-	-	-
COC(=O)CC1C(=O)NCCN1C(=S)Nc1cc(C)cc(C)c1 (centres undefined)	0	0	0	0	-	-
COC(=O)c1ccc2nc(-c3ccc(Cl)cc3)c(Cc3ccsc3)n2c1	-	0	0	0	-	-
CC(C)C[C@@H]1COc2cc(Br)ccc2S(=O)(=O)N1Cc1cn(Cc2ccc(Cl)cc2)nn1	-	0	-	-	-	-
CC(=O)N1CCc2c(sc(NC(=O)c3cccc(N4C(=O)CCC4=O)c3)c2C(N)=O)C1	33	0	0	0	41	56
O=[N+]([O-])C(/C=C(\Cl)[N+](=O)[O-])=C1N(Cc2ccc(Cl)nc2)CCN1Cc1ccc(Cl)nc1	40	0	0	0	51	70
CC[n+]1ccccc1/C=C1\Sc2ccc(C)cc2N1C	0	0	0	0	-	-
O=C(Nc1ccccc1C(F)(F)F)c1ccc2nccnc2c1	39.0	0	0	0	0	0
O=[N+]([O-])c1ccc(/C=N/Nc2ccnc3cc(Cl)ccc23)o1	68.1	0	0	0	62.5	77.9
CCCCN1CC(COCc2ccccc2)Oc2cccc(N3CCCCC3)c2S1(=O)=O (centres undefined)	-	0	-	-	-	-
CC1=C(C(=O)c2ccccc2)C(c2ccc(N3CCOCC3)cc2)NC(=O)N1 (centres undefined)	28.1	0	0	0	39.0	51.3
CC(=O)N1C(=O)C(=C2C=C(C)OC(C)=C2)c2ccccc21	27.4	0	0	0	72.1	54.9
SMILES	TPT1 inhibitor	NR1D1 modulator	CSN inh	HNF4A DNA FP	caTPT1 confirm	RNase T1 inh
CN(C)c1ccc(C2C=C(c3ccc(Cl)cc3OC(F)F)Nc3ncnn32)cc1 (centres undefined)	49.5	0	0	0	43.0	55.6
CCN(CC)CCCOc1ccc(Cl)c(Cl)c1	134	0	0	0	0	0
CCOC(=O)c1c(NC(=O)C2CCCO2)sc2c1CCC2 (centres undefined)	0	0	0	0	-	-
CCO/C=C1/C(=O)N(C)C(=O)c2cc(OC)ccc21	39	0	0	0	55	66
COc1ccccc1OC(=O)Nc1ccc(Cl)cc1	41	0	0	0	0	0
CCN(CC)c1ccc(/C=N/N2C(=O)c3ccccc3C2=O)c(O)c1	45	0	0	0	0	0
CCCC[C@H](C)C[C@H](O)/C=C/[C@H]1[C@H](O)CC(=O)[C@@H]1CCCC/C=C/C(=O)O	-	0	-	-	-	-
CCOC(=O)c1sc2nc(C)n(N)c(=O)c2c1C	0	0	0	0	-	-
CCCCn1c(-c2csc(C(C)C)c2)n[nH]c1=S	60.8	0	0	0	0	0

Screening data: PubChem, several laboratories
